Source: PubChem (several laboratories)
PfGluPho inh: PfG6PD enzyme inhibitors, primary screen, biochemical, fluorescence intensity, uHTS; glucose-6-phosphate dehydrogenase-6-phosphogluconolactonase (Plasmodium falciparum 3D7); PfGluPho enzyme, NADPH resazurin-diaphorase fluorescence; inhibition, % at 20 µM; actives 0.78% (n = 350,000); AID 504690, 2011;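 active means inhibition reaching at least a set limit at 20 µM in the primary screen, cut at about 59% in these data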;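 further: 0% = DMSO wells with substrate and 100% = DMSO wells lacking glucose-6-phosphate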
APOBEC3G inh: APOBEC3G DNA deaminase inhibitors, primary screen, biochemical, fluorescence, single-stranded DNA substrate, uHTS; DNA dC->dU-editing enzyme APOBEC-3G (Homo sapiens), Q9HC16; recombinant A3G, ssDNA deamination FAM/TAMRA fluorescence; inhibition, % at 20 µM; actives 0.28% (n = 330,000); AID 493012, 2011;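 active means inhibition of at least 40% at 20 µM, with no more than 30% in the related APOBEC3A deaminase screen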;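 further: plate controls were DMSO wells with A3G for no effect and wells lacking A3G enzyme for full effect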
M18AAP inhibitor: PfM18AAP inhibitors, malaria aminopeptidase, primary screen, biochemical, QFRET, recombinant enzyme; actives 1.2% (n = 290,000); H-Glu-NHMec fluorogenic cleavage; AID 1822, 2009; M18 aspartyl aminopeptidase (Plasmodium falciparum 3D7); inhibition, % at 7.35 µM;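 active means inhibition above the campaign mean inhibition over all tested compounds plus 3 SD, cut at about 28% in these data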;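 further: 0% = plate median of test compound wells and 100% = 2 mM ZnCl2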
UBC9 SUMO inh: inhibitors of in vitro SUMOylation cascade, primary screen, biochemical, HTRF, uHTS | SUMO-conjugating enzyme UBC9 (Homo sapiens), P63279 | HTRF SUMOylation assay, SAE1/SAE2 + UBC9 | inhibition, % at 35 µM | actives 0.36% (n = 290,000); in the data active means inhibition above about 50%, passing the limit was not always enough
A3A deaminase: APOBEC3A ssDNA deaminase inhibitors, primary screen, selectivity assay for APOBEC3G inhibitor project, biochemical, FAM/TAMRA oligo cleavage fluorescence | DNA dC->dU-editing enzyme APOBEC-3A (Homo sapiens), P31941 | recombinant A3A, FAM/TAMRA ssDNA deamination fluorescence | inhibition, % at 20 µM | actives 0.41% (n = 330,000) | AID 493011, 2011;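 active means at least 40% inhibition at 20 µM here, with at most 30% in a related deaminase screen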;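 further: plate controls were A3A with DMSO for no effect and wells lacking A3A enzyme for full effect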
HKDC1 inhibitor: HKDC1 hexokinase inhibitors, primary screen, biochemical, fluorescence, uHTS; recombinant HKDC1, G6PDH/diaphorase resazurin coupled fluorescence; Q2TB90; AID 493160, 2011; inhibition, % at 20 µM; actives 0.16% (n = 340,000);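 active means inhibition above about 35% when tested at 20 µM, limit read from the data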;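 further: plate controls were DMSO wells with enzyme for no effect and DMSO wells lacking enzyme for full effect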
Target sequence (Q2TB90 whole entry, looked up): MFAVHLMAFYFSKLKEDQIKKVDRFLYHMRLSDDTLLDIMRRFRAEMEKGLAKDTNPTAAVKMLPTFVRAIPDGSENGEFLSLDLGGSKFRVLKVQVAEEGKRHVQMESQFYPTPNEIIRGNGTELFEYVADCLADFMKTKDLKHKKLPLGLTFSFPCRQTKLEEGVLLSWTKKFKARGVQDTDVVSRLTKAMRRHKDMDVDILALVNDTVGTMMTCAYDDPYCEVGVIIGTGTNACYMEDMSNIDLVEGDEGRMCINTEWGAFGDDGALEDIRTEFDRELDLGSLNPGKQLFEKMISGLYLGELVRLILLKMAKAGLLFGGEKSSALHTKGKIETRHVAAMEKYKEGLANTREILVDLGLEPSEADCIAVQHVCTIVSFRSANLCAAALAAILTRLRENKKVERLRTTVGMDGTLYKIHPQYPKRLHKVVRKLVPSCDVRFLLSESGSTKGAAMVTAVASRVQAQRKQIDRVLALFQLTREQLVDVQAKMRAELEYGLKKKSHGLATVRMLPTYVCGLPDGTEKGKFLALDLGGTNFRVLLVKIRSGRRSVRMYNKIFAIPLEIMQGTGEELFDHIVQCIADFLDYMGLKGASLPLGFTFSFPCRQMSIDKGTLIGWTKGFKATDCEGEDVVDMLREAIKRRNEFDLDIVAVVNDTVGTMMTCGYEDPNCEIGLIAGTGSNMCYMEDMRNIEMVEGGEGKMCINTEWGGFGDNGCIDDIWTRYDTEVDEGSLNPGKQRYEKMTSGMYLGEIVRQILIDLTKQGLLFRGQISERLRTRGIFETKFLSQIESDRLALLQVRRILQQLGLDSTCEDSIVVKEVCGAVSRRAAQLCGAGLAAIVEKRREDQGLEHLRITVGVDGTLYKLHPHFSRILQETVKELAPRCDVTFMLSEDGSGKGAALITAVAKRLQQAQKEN
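System: Recombinant HKDC1 hexokinase | Amount: HKDC1 at 5 µg/mL | Reagent: Glucose with 1 mM ATP | Doses: Single 20 µM dose | Incubation: Reaction time 90 min, room temperature, protected from light | Signal: Coupled resazurin fluorescence, excitation 525 nm, emission 613 nm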
A3A conf: APOBEC3A deaminase inhibitors, retest, confirmation, selectivity assay for APOBEC3G inhibitor project, biochemical, single concentration, fluorescence readout; inhibition, % at 20 µM; AID 493151, 2011; actives 63% (n = 1,400); shares compounds with A3A deaminase; recombinant A3A, ssDNA deaminase UDG fluorescence assay;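 active means inhibition reaching a set limit, 80% of the first screen's cutoff, at 20 µM in any replicate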;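 further: plate controls were DMSO wells with A3A for no effect and wells lacking A3A enzyme for full effect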
UDG ctr A3A: E. coli UDG inhibitors, confirmation, counter-screen for APOBEC3A inhibitor project, biochemical, single concentration, fluorescence, FAM/TAMRA oligo; shares compounds with A3A deaminase; inhibition, % at 20 µM; AID 504714, 2011; 1,000 tested, under 10 active; UDG counterscreen, FAM/TAMRA uracil oligo fluorescence; call rule not given here
The depositor's hits bear a star; . = not tested or not shown. The list is not random: actives were taken first. Their share in the collection is about 2.4%.

SMILES	PfGluPho inh	APOBEC3G inh	M18AAP inhibitor	UBC9 SUMO inh	A3A deaminase	HKDC1 inhibitor	A3A conf	others
Cc1nnc(SC(C)C(=O)Nc2nccs2)s1 (stereo unspecified)	-17.8	5.4	0.6	3.3	71.4*	2.6	12.7
O=C(Nc1sc2c(c1C(=O)O)CCCCC2)c1cccnc1	8.4	-8.6	8.8	12.8	-3.8	1.1	.
Oc1ccccc1C=NNc1nc2ccccc2s1	-17.8	.	.	.	.	2.1	.
Cc1ccc2c(c1)N(C)/C(=C/c1cccc[n+]1CCO)S2	8.1	16.3	2.1	-5.8	47.9*	-2.8	83.1*	UDG ctr A3A=1.8
CCN1C(=NCCc2c[nH]c3ccccc23)N[C@@H](c2ccccc2)[C@H](C(=O)OC)[C@H]1C	-4.4	4.5	-0.7	4.1	51.0*	-5.7	45.0*	UDG ctr A3A=-1.8
Cc1ccc(-c2cc(C(F)(F)F)n3nc(C(=O)Nc4c(C)n(C)n(-c5ccccc5)c4=O)cc3n2)cc1	-15.0	-0.2	-10.2	15.5	0.2	1.0	.
Cc1c(OCC(=O)N[C@@H](Cc2c[nH]c3ccccc23)C(=O)O)ccc2c1oc(=O)c1ccccc12	-29.1	2.5	-10.5	-2.0	2.9	1.6	.
O=[n+]1cc(-c2ccccc2)n([O-])c2c1CCC2	-13.8	-5.1	6.7	0.5	-5.0	-4.9	.
COc1ccc2c(COC(=O)CC3Sc4ccccc4NC3=O)cc(=O)oc2c1 (stereo unspecified)	2.9	0.2	-0.3	-3.7	8.8	10.7	.
CCn1c(-c2ccccc2Cl)nn(CC(=O)Nc2ccccc2C)c1=S	0.8	13.2	1.4	12.6	66.4*	-6.6	23.9
COCCNC(=O)CCc1nnc(Cc2ccc(-c3ccccc3)cc2)o1	-2.2	-7.6	-15.8	16.4	-2.1	-2.9	.
COc1ccc(OC)c(C2CC(=O)NC(SC)=C2C#N)c1 (stereo unspecified)	28.2	6.9	-1.9	9.6	0.4	-2.5	.
Cc1ccc(C)c(NC(=O)CSc2ncnc3nc[nH]c23)c1	-9.3	5.0	4.0	15.2	47.2*	-7.5	30.9*	UDG ctr A3A=-2.6
O=C(COc1ccccc1Cl)NCc1ccccc1	-3.1	-0.2	2.3	11.8	-2.5	-5.5	.
COc1cc(OC)cc(-c2nnc(SCC(=O)N(C(C)C)C(C)C)o2)c1	3.8	-2.6	-6.2	-12.0	89.7*	-4.5	-0.1	UDG ctr A3A=-0.4
O=C(Nc1cccc(-c2ccc3nncn3n2)c1)c1ccco1	4.0	-1.3	-2.9	9.2	3.5	-4.0	.
C[n+]1ccc(/C=C/c2ccccc2O)c2ccccc21	14.2	11.5	-6.9	-2.8	64.4*	2.6	65.2*	UDG ctr A3A=-0.5
Cn1cnc(NCc2ccccc2)c1[N+](=O)[O-]	4.8	-3.2	0.9	21.4	44.1*	3.5	-3.6	UDG ctr A3A=-1.7
COc1ccc(CCCc2nnc(SCC(=O)Nc3ccc(OC)cc3)o2)cc1	22.2	16.5	-12.0	9.8	45.1*	-9.6	70.6*	UDG ctr A3A=5.9
O=C(NCc1ccc2c(c1)OCO2)c1cc2ncc(Br)cn2n1	20.9	10.4	-0.1	39.0	92.7*	22.9	82.7*	UDG ctr A3A=-1.1
Cc1ccc(S(=O)(=O)N2CCOCC2)cc1NC(=O)CSc1nnc2cc(C)c3ccccc3n12	9.5	-0.7	-5.9	4.3	4.7	20.1	.
CCn1nc(NC(=O)C(C)C)c2cc3cccc(C)c3nc21	20.8	-7.9	-4.3	23.4	-2.1	0.3	.
O=C(Nc1cccc(-c2nc3ccccc3[nH]2)c1)c1cccc(NC(=O)c2ccco2)c1	0.0	1.8	-1.4	40.5	4.6	6.4	.
COc1ccc(N(CC(=O)NCCSc2ccc(C)cc2)S(=O)(=O)c2ccccc2)c(OC)c1	8.5	12.3	-7.0	7.1	53.8*	2.8	40.5*	UDG ctr A3A=-1.5
Cc1cccn2c(=O)c3cc(C(=O)N4COCC4(C)C)sc3nc12	24.6	-6.0	-3.7	18.5	-7.8	19.3	.
SMILES	PfGluPho inh	APOBEC3G inh	M18AAP inhibitor	UBC9 SUMO inh	A3A deaminase	HKDC1 inhibitor	A3A conf	others
Cn1nccc1C(=O)N1CCN(c2cccc(C(F)(F)F)c2)CC1	0.6	8.4	-2.7	4.9	3.3	-3.0	.
CC(C)[N+](C)(C)CC#CC(O)(c1ccccc1)c1ccccc1	-1.2	26.3	-16.5	24.3	65.2*	-4.8	73.0*	UDG ctr A3A=-3.1
CNC(=O)CN(C1CCCCC1)S(=O)(=O)c1ccc(OC)c(Cl)c1	-0.5	17.3	5.7	3.9	44.1*	-0.7	14.9
COc1ccc(NC(=O)c2ccc3c(c2)NC(=O)CS3)cc1	38.3	3.3	.	.	39.0	2.2	.
c1ccc(Sc2cccc3ccccc23)c(CNC2=NCCN2)c1	-2.6	18.2	-3.5	2.6	58.4*	0.6	75.4*	UDG ctr A3A=2.5
CCOc1ccc(Nc2cc(C)c3ccccc3n2)cc1	32.2	-3.3	-11.7	7.3	0.0	-2.2	.
COc1ccc(NC(=O)COc2nsnc2N2CCOCC2)c(OC)c1	4.2	6.8	11.2	4.9	-0.1	-5.2	.
C[C@]12C(=O)N(c3ccc(Cl)cc3)C(=O)N1[C@H]1c3ccccc3OC[C@@H]1[C@H]2c1ccccc1	-7.9	22.7	-0.3	7.6	-2.4	0.3	.
OCC1(Cc2ccccc2)CCN(C2CCN(c3ccc(F)c(F)c3)CC2)CC1	-6.4	-6.4	-0.2	1.9	-3.5	-5.3	.
Nc1ncnc(NCc2ccccc2)c1[N+](=O)[O-]	-5.1	-2.8	-0.6	7.8	-1.0	-4.8	.
Cc1ccc(/C=N/Nc2ccc3c(C(F)(F)F)cc(C(F)(F)F)nc3n2)cc1	4.1	5.7	17.5	18.6	3.7	-3.2	.
CCCc1[nH]nc2c1C1(CCOC1C)C(C#N)=C(N)O2 (stereo unspecified)	-3.3	-4.2	-4.7	2.3	-3.9	-3.5	.
O=C(CN1CCN(C2CCCCC2)CC1)c1c[nH]c2ccccc12	-12.8	27.3	-10.7	-6.0	51.2*	-2.5	20.2
